Results from ChEMBL document CHEMBL4311932, “Novel zafirlukast derivatives exhibit selective antibacterial activity against Porphyromonas gingivalis” (Medchemcomm, 2019).
Calls of active or inactive are those of the source. No cut-off for these calls is given here.

How the values were obtained:
Porphyromonas gingivalis [1] = assay: Antibacterial activity against Porphyromonas gingivalis 381 assessed as bacterial growth inhibition at 25 to 50 uM measured after 2 hrs in anaerobic condition by WST1 assay; format: functional, organism-based
Porphyromonas gingivalis [2] = assay: Bactericidal activity against Porphyromonas gingivalis 381 at 25 to 50 uM treated for 24 hrs and measured after 7 days incubation in anaerobic condition […]; format: functional, organism-based
Outline: (§1)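 Viable-count assay on P. gingivalis 381 (10^6/well) grown anaerobically. Cultures were exposed for 24 h to agents dissolved in DMSO. 50 µL of 1:400 dilutions were spread on blood agar, and CFU/mL was counted after 7 days anaerobic incubation. Controls were medium or DMSO (negative) and tetracycline 2.25 µM (positive).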

Porphyromonas gingivalis [3] = assay: Antibacterial activity against Porphyromonas gingivalis 381 assessed as bacterial growth inhibition at 100 uM measured after 2 hrs in anaerobic condition by WST1 assay relative to control; format: functional; conditions: Porphyromonas gingivalis, 381, 2 h; read-out: GI
Outline: (§2)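 P. gingivalis 381 was grown anaerobically in BHI with 5 µg/mL hemin and 1 µg/mL menadione to log phase (3-4 h). Cultures at 10^6/well in 90 µL broth were exposed for 2 h, then given WST-1 for another 2 h. A450 was read with a 600 nm reference. % growth inhibition was taken against medium-only control, using DMSO vehicle and tetracycline 1 µg/mL as comparators.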

Porphyromonas gingivalis [4] = assay: Antibacterial activity against Porphyromonas gingivalis 381 assessed as bacterial growth inhibition at 10 uM measured after 2 hrs in anaerobic condition by WST1 assay relative to control; format: functional; conditions: Porphyromonas gingivalis, 381, 2 h; read-out: GI; outline: as §2
Porphyromonas gingivalis [5] = assay: Antibacterial activity against Porphyromonas gingivalis 381 assessed as bacterial growth inhibition at 1 uM measured after 2 hrs in anaerobic condition by WST1 assay relative to control; format: functional; conditions: Porphyromonas gingivalis, 381, 2 h; read-out: GI; outline: as §2
Actinomyces naeslundii = assay: Antibacterial activity against Actinomyces naeslundii ATCC 49340 assessed as bacterial growth inhibition at 1 to 100 uM after 2 hrs in anaerobic condition by WST1 assay; format: functional, organism-based
Outline: (§3)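 Log-phase cultures (3-4 h in BHI broth after overnight growth) were plated at 10^6 bacteria/well in 90 µL and treated for 2 h. WST-1 was then added for a further 2 h incubation, aerobic for S. sanguinis and anaerobic for the others, at 37 °C. A450 was read against a 600 nm reference. % inhibition = 100 × [OD(medium control) − OD(treated)]/OD(control). Compounds were dissolved in DMSO.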

[6] = test system: Aggregatibacter actinomycetemcomitans; assay: Antibacterial activity against Aggregatibacter actinomycetemcomitans JP2 assessed as bacterial growth inhibition at 1 to 100 uM after 2 hrs in anaerobic condition by WST1 assay; format: functional, organism-based; outline: as §3
Streptococcus sanguinis = assay: Antibacterial activity against Streptococcus sanguinis ATCC 10556 assessed as bacterial growth inhibition at 1 to 100 uM after 2 hrs in aerobic condition by WST1 assay relative to control; format: functional; outline: as §3
Veillonella parvula = assay: Antibacterial activity against Veillonella parvula ATCC 10790 assessed as bacterial growth inhibition at 1 to 100 uM after 2 hrs in anaerobic condition by WST1 assay; format: functional, organism-based; outline: as §3
Fusobacterium nucleatum = assay: Antibacterial activity against Fusobacterium nucleatum ATCC 25586 assessed as bacterial growth inhibition at 1 to 100 uM after 2 hrs in anaerobic condition by WST1 assay relative to control; format: functional; outline: as §3
[7] = Cytotoxicity against hTERT-immortalized human OKF6 cells assessed as cell viability at 1 uM after 24 hrs by tryphan blue staining based assay relative to control; conditions: read-out: Activity
Outline: (§4)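 OKF6/hTERT keratinocytes were grown in Ker-SFM with 25 µg/mL bovine pituitary extract and 0.2 ng/mL EGF at 37 °C, 5% CO2. Cells were seeded overnight at 10^5/well and exposed for 24 h to 1 or 10 µM in DMSO. Cells were then trypsinized, washed, mixed 1:1 with trypan blue and counted automatically for % live/dead. Two independent experiments were run in duplicate.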

[8] = Induction of apoptosis in hTERT-immortalized human OKF6 cells assessed as viable cells at 1 to 10 uM after 24 hrs by AnnexinV-FITC/propidium iodide staining based flow cytometry analysis relative to control; conditions: read-out: Activity
Outline: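 After 24 h treatment of OKF6/hTERT cells, adherent cells (trypsinized) were pooled with cells recovered from supernatants and washed in PBS. They were stained with FITC-Annexin V plus propidium iodide for 15 min at room temperature. At least 10,000 events were acquired per sample (excitation 488 nm, emission 530 nm), with viable, apoptotic and necrotic fractions reported against DMSO.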

[9] = Cytotoxicity against hTERT-immortalized human OKF6 cells assessed as reduction in cell viability after 24 hrs by tryphan blue staining based assay; conditions: OKF6, 24 h
Outline: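 OKF6/hTERT cells at 10^5/well in Ker-SFM were exposed for 24 h to 0, 1, 2.5, 5, 10, 15, 20, 25, 50 and 100 µM in DMSO. Viability was counted by trypan blue exclusion on an automated counter, in triplicate. IC50 was derived from a fitted concentration-response curve.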

[10] = Cytotoxicity against hTERT-immortalized human OKF6 cells assessed as cell death at 1 to 10 uM after 24 hrs by tryphan blue staining based assay; outline: as §4
Porphyromonas gingivalis [11] = assay: Antibacterial activity against Porphyromonas gingivalis 381 assessed as bacterial growth inhibition at 2.25 uM measured after 2 hrs in anaerobic condition by WST1 assay; format: functional, organism-based
Porphyromonas gingivalis [12] = assay: Bactericidal activity against Porphyromonas gingivalis 381 at 100 uM treated for 24 hrs and measured after 7 days incubation in anaerobic condition […]; format: functional, organism-based; outline: as §1
Porphyromonas gingivalis [13] = assay: Bactericidal activity against Porphyromonas gingivalis 381 at 1 uM treated for 24 hrs and measured after 7 days incubation in anaerobic condition by WST1 assay relative to control; format: functional; conditions: in the assay text read “by CFU counting” for “by WST1 assay”, read-out: GI; outline: as §1
Porphyromonas gingivalis [14] = assay: Bactericidal activity against Porphyromonas gingivalis 381 at 10 uM treated for 24 hrs and measured after 7 days incubation in anaerobic condition by CFU counting relative to control; conditions: read-out: GI

COc1cc(C(=O)NS(=O)(=O)c2ccccc2C)ccc1Cc1cn(C)c2ccc(NC(=O)OC3CCCC3)cc12
growth inhibition (GI) (Porphyromonas gingivalis [1]): Active | Activity (Porphyromonas gingivalis [2]): Active

COc1cc(C(=O)NS(=O)(=O)c2ccccc2C)ccc1Cc1cn(C)c2ccccc12
inhibition of growth at 100 µM (Porphyromonas gingivalis [3]): 60%

COc1ccc(Cc2c[nH]c3ccccc23)cc1C(=O)NS(=O)(=O)c1ccccc1
inhibition of growth at 10 µM (Porphyromonas gingivalis [4]): 40% | inhibition of growth at 100 µM (Porphyromonas gingivalis [3]): 100%

COc1ccc(Cc2cn(C)c3ccccc23)cc1C(=O)NS(=O)(=O)c1ccccc1C
inhibition of growth at 1 µM (Porphyromonas gingivalis [5]): 15 to 40% | inhibition of growth at 10 µM (Porphyromonas gingivalis [4]): 90 to 100% | inhibition of growth at 100 µM (Porphyromonas gingivalis [3]): 100% | growth inhibition (GI) (Actinomyces naeslundii): inactive | inhibition [6]: inactive | inhibition (INH) (Streptococcus sanguinis): 20% | inhibition (Veillonella parvula): inactive | inhibition (INH) (Fusobacterium nucleatum): 20% | viability at 24 h, 1 µM [7]: 70 to 90% | viability at 24 h, up to 10 µM [8]: 50 to 70% | IC50 [9]: 16 µM | Activity [10]: Toxic

O=C(NS(=O)(=O)c1ccccc1)c1ccc(Cc2c[nH]c3ccccc23)cc1
inhibition of growth at 10 µM (Porphyromonas gingivalis [4]): 40% | inhibition of growth at 100 µM (Porphyromonas gingivalis [3]): 100%

CN(C)[C@@H]1C(O)=C(C(N)=O)C(=O)[C@@]2(O)C(O)=C3C(=O)c4c(O)cccc4[C@@](C)(O)[C@H]3C[C@@H]12
growth inhibition (GI) (Porphyromonas gingivalis [11]): Active

COc1ccc(Cc2cn(C)c3ccc([N+](=O)[O-])cc23)cc1C(=O)NS(=O)(=O)c1ccccc1
inhibition of growth at 1 µM (Porphyromonas gingivalis [5]): 15 to 40% | inhibition of growth at 10 µM (Porphyromonas gingivalis [4]): 90 to 100% | inhibition of growth at 100 µM (Porphyromonas gingivalis [3]): 100% | Activity (Porphyromonas gingivalis [12]): Active | inhibition of growth at 1 µM (Porphyromonas gingivalis [13]): 60% | growth inhibition (GI) (Actinomyces naeslundii): inactive | inhibition [6]: inactive | inhibition (INH) (Streptococcus sanguinis): 20% | inhibition (Veillonella parvula): inactive | inhibition (INH) (Fusobacterium nucleatum): 20% | viability at 24 h, 1 µM [7]: 70 to 90% | viability at 24 h, up to 10 µM [8]: 50 to 70% | IC50 [9]: 54 µM | Activity [10]: Non-Toxic | inhibition of growth at 10 µM (Porphyromonas gingivalis [14]): 100%

Cc1ccccc1S(=O)(=O)NC(=O)c1ccc(Cc2c[nH]c3ccccc23)cc1
inhibition of growth at 10 µM (Porphyromonas gingivalis [4]): 90% | inhibition of growth at 100 µM (Porphyromonas gingivalis [3]): 100%

Cn1cc(Cc2ccc(C(=O)NS(=O)(=O)c3ccccc3)cc2)c2ccccc21
inhibition of growth at 10 µM (Porphyromonas gingivalis [4]): 90 to 100% | inhibition of growth at 100 µM (Porphyromonas gingivalis [3]): 100%

COc1cc(C(=O)NS(=O)(=O)c2ccccc2)ccc1Cc1cn(C)c2ccccc12
inhibition of growth at 100 µM (Porphyromonas gingivalis [3]): 60%

COc1ccc(Cc2c[nH]c3ccccc23)cc1C(=O)NS(=O)(=O)c1ccccc1C
inhibition of growth at 10 µM (Porphyromonas gingivalis [4]): 80% | inhibition of growth at 100 µM (Porphyromonas gingivalis [3]): 100%

COc1ccc(Cc2cn(C)c3ccccc23)cc1C(=O)NS(=O)(=O)c1ccccc1
inhibition of growth at 10 µM (Porphyromonas gingivalis [4]): 90 to 100% | inhibition of growth at 100 µM (Porphyromonas gingivalis [3]): 100%

COc1ccc(Cc2cn(C)c3ccc([N+](=O)[O-])cc23)cc1C(=O)NS(=O)(=O)c1ccccc1C
inhibition of growth at 1 µM (Porphyromonas gingivalis [5]): 15 to 40% | inhibition of growth at 10 µM (Porphyromonas gingivalis [4]): 90 to 100% | inhibition of growth at 100 µM (Porphyromonas gingivalis [3]): 100% | Activity (Porphyromonas gingivalis [12]): Active | inhibition (Actinomyces naeslundii): inactive | inhibition [6]: inactive | inhibition (INH) (Streptococcus sanguinis): 20% | inhibition (Veillonella parvula): inactive | inhibition (INH) (Fusobacterium nucleatum): 20% | viability at 24 h, 1 µM [7]: 70 to 90% | viability at 24 h, up to 10 µM [8]: 50 to 70% | IC50 [9]: 230 µM | Activity [10]: Toxic
